# ChEMBL document CHEMBL1124527, “2(1H)-quinolinones with cardiac stimulant activity. 3. Synthesis and biological properties of 6-imidazol-1-yl derivatives” (1989)
# Experiments:
# Canis familiaris [1] = experiment: Positive inotropic activity after intravenous administration of 10 ug/kg (dose) to anesthetized dog; assay type: functional, Canis lupus familiaris
# Method in brief: (§1)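 Dogs were anesthetized and intubated. Compound was given through a saphenous vein cannula, in 0.9% saline, 0.5 h after the standard quinazoline at 50 µg/kg, following a 0.75 h equilibration. The cycle was repeated once control levels returned, with at least 0.5 h between doses. LVP was recorded by a Millar catheter via the carotid artery and differentiated to dP/dtmax. Results are % increase in dP/dtmax, and also potency relative to the standard in the same dog: (%drug/%standard)×(dose standard/dose drug).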
# Canis familiaris [2] = experiment: 0.125 mg/kg of compound was administered orally to conscious adult Beagle dogs (n=4) and the effects on cardiac contractility was determined after 3 hr; assay type: functional, Canis lupus familiaris, Heart
# Method in brief: (§2)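 Conscious dogs (n = 4) were dosed orally by gavage with a solution of compound. The QA interval is the time in ms from the ECG R wave to the up-stroke of the arterial pressure pulse, measured by computer. Recordings were taken every 0.16 h from 0.5 h predose to 4 h postdose. Each point is the mean of six consecutive 8-s sets. Results are the change from the mean predose value, as mean ± SEM.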
# Canis familiaris [3] = experiment: 0.125 mg/kg of compound was administered orally to conscious adult Beagle dogs and the effects on cardiac contractility was determined after 1 hr; assay type: functional, Canis lupus familiaris, Heart; method in brief: as §2
# Canis familiaris [4] = experiment: Inotropic potencies relative to 4-[4-[2-(1,1-dioxo-2-isothiazolidinyl)ethyl]-1-piperidinyl]-6,7-dimethoxyquinazoline (50 ug/kg) in anesthetized dog; assay type: functional, Canis lupus familiaris; method in brief: as §1
# Canis familiaris [5] = experiment: Positive inotropic activity after intravenous administration of 50 ug/kg (dose) to anesthetized dog; assay type: functional, Canis lupus familiaris; method in brief: as §1
# Canis familiaris [6] = experiment: 0.5 mg/kg of compound was administered orally to conscious adult Beagle dogs and the effects on cardiac contractility was determined after 1 hr; assay type: functional, Canis lupus familiaris, Heart; method in brief: as §2
# Canis familiaris [7] = experiment: 0.5 mg/kg of compound was administered orally to conscious adult Beagle dogs (n=4) and the effects on cardiac contractility was determined after 3 hr; assay type: functional, Canis lupus familiaris, Heart; method in brief: as §2
# Canis familiaris [8] = experiment: 0.25 mg/kg of compound was administered orally to conscious adult Beagle dogs (n=4) and the effects on cardiac contractility was determined after 3 hr; assay type: functional, Canis lupus familiaris, Heart; method in brief: as §2
# Canis familiaris [9] = experiment: 0.25 mg/kg of compound was administered orally to conscious adult Beagle dogs and the effects on cardiac contractility was determined after 1 hr; assay type: functional, Canis lupus familiaris, Heart; set-up: unit: ms; method in brief: as §2
# Canis familiaris [10] = experiment: 2.0 mg/kg of compound was administered orally to conscious adult Beagle dogs (n=4) and the effects on cardiac contractility was determined after 3 hr; assay type: functional, Canis lupus familiaris, Heart; method in brief: as §2
# Canis familiaris [11] = experiment: 2.0 mg/kg of compound was administered orally to conscious adult Beagle dogs and the effects on cardiac contractility was determined after 1 hr; assay type: functional, Canis lupus familiaris, Heart; method in brief: as §2
# Canis familiaris [12] = experiment: Positive inotropic activity after intravenous administration of 50 ug/kg (dose) to anesthetized dogs; assay type: functional, Canis lupus familiaris; method in brief: as §1
# Canis familiaris [13] = experiment: 0.25 mg/kg compound was administered orally to conscious adult Beagle dogs (n=4) and the effects on cardiac contractility was determined after 3 hr; assay type: functional, Canis lupus familiaris, Heart; method in brief: as §2
# Canis familiaris [14] = experiment: Positive inotropic activity after intravenous administration of 25 ug/kg (dose) to anesthetized dog; assay type: functional, Canis lupus familiaris
# Canis familiaris [15] = experiment: 0.25 mg/kg of compound was administered orally to conscious adult Beagle dogs and the effects on cardiac contractility was determined after 3 hr; assay type: functional, Canis lupus familiaris, Heart; method in brief: as §2
# Canis familiaris [16] = experiment: Positive inotropic activity after intravenous administration of 12.5 ug/kg (dose) to anesthetized dog; assay type: functional, Canis lupus familiaris; method in brief: as §1
Structure (SMILES),Increase in dP/dTmax (Canis familiaris [1]) [%],Relative inotropic potency (Canis familiaris [4]),Increase in dP/dTmax (Canis familiaris [5]) [%],other results
Cc1cc(-n2cc(C#N)nc2C)cc2ccc(O)nc12,30,3,–,Decrease in QA interval (Canis familiaris [2]): 15; Decrease in QA interval (Canis familiaris [3]): 15
Cc1nc(C)n(-c2cc(C)c3nc(O)ccc3c2)c1S(C)(=O)=O,–,0.1,5,–
Cc1cn(-c2cc(C)c3nc(O)ccc3c2)c(-c2ccccc2)n1,–,0.3,15,–
Cc1cc(-n2cc(C(=O)c3ccccc3)nc2C)cc2ccc(O)nc12,–,0.5,31,–
CSc1c(C)nc(C)n1-c1cc(C)c2nc(O)ccc2c1,–,0.9,28,–
Cc1nc(C)n(-c2cc(C)c3nc(O)ccc3c2)c1[S+](C)[O-] (stereo not given),–,0.2,7,–
Cc1cn(-c2cc(C)c3nc(O)ccc3c2)c(I)n1,59,5.7,–,–
CC(=O)c1nc(C)cn1-c1cc(C)c2nc(O)ccc2c1,–,0.3,15,–
Cc1nc(C)n(-c2cc(C)c3nc(O)ccc3c2)c1I,–,0.5,17,–
Cc1cc(-n2cc(-c3ccccc3)nc2C)cc2ccc(O)nc12,15,2.4,–,Decrease in QA interval (Canis familiaris [6]): 13; Decrease in QA interval (Canis familiaris [7]): 10
Cc1cn(-c2cc(C)c3nc(O)ccc3c2)c(C#N)n1,53,4.1,–,Decrease in QA interval (Canis familiaris [8]): 15; Decrease in QA interval (Canis familiaris [9]): 15
Cc1cc(-n2cc(Cl)nc2C)cc2ccc(O)nc12,50,5.6,–,–
Cc1nc(C)n(-c2cc(C)c3nc(O)ccc3c2)c1Br,–,0.7,–,Decrease in QA interval (Canis familiaris [10]): 13; Decrease in QA interval (Canis familiaris [11]): 12; Increase in dP/dTmax (Canis familiaris [12]): 26%
Cc1cc(-n2cc(I)nc2C)cc2ccc(O)nc12,11,2.6,–,–
CCC(=O)c1cn(-c2cc(C)c3nc(O)ccc3c2)c(C)n1,–,0.9,29,–
CC(=O)c1c(C)nc(C)n1-c1cc(C)c2nc(O)ccc2c1,–,0.4,16,Decrease in QA interval (Canis familiaris [10]): 10; Decrease in QA interval (Canis familiaris [11]): 6
CC(=O)c1cn(-c2cc(C)c3nc(O)ccc3c2)c(C)n1,36,2.6,–,Decrease in QA interval (Canis familiaris [8]): 19; Decrease in QA interval (Canis familiaris [9]): 17
CSc1cn(-c2cc(C)c3nc(O)ccc3c2)c(C)n1,53,5,–,–
Cc1cc(-n2cc([S+](C)[O-])nc2C)cc2ccc(O)nc12 (stereo not given),–,0.7,65,–
Cc1cc(-n2cc(C(=O)C(C)C)nc2C)cc2ccc(O)nc12,–,0.6,24,–
Cc1nc(C)n(-c2cc(C)c3nc(O)ccc3c2)c1C#N,–,1.1,70,Decrease in QA interval (Canis familiaris [8]): 15; Decrease in QA interval (Canis familiaris [9]): 11
Cc1cc(-n2cc(S(C)(=O)=O)nc2C)cc2ccc(O)nc12,–,0.3,25,–
Cc1nc(C)n(-c2cc(C)c3nc(O)ccc3c2)c1Cl,32,2.9,–,Decrease in QA interval (Canis familiaris [2]): 10; Decrease in QA interval (Canis familiaris [3]): 12
Cc1[nH]c(=O)c(C#N)cc1-c1ccncc1 [MILRINONE],–,1.6,–,Decrease in QA interval (Canis familiaris [13]): 7; Increase in dP/dTmax (Canis familiaris [14]): 46%; Decrease in QA interval (Canis familiaris [9]): 13
Cc1cn(-c2cc(C)c3[nH]c(=O)ccc3c2)c(C)n1 [NANTERINONE],–,7.6,–,Decrease in QA interval (Canis familiaris [15]): 17; Decrease in QA interval (Canis familiaris [9]): 16; Increase in dP/dTmax (Canis familiaris [16]): 40%
